# pIC50: −log10 of the molar value.
# Experiments:
# [1] = Fraction unbound in human plasma by equilibrium dialysis method; assay type: ADME, cell-free
# Summary of the method: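 Binding was measured by equilibrium dialysis in 10% human plasma, with compound added from a DMSO stock.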
# [2] = Intrinsic clearance in human microsome assessed as rate of metabolism; assay type: ADME; conditions: microsomes
# Summary of the method: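 Compound from a DMSO stock was incubated with human liver microsomes. Rate of metabolism is expressed in μL/min/mg.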
# Estrogen receptor [3] = target: T1, Estrogen receptor (Homo sapiens, UniProt P03372); experiment: Displacement of fluorescent labelled fluormone ES2 from human recombinant GST tagged ER alpha LBD ( 282 to 595 residues) expressed in baculovirus infected insect cells incubate for 20 mins measured after 1 hr by TR-FRET Lanthascreen assay
# T1 sequence (P03372 whole entry): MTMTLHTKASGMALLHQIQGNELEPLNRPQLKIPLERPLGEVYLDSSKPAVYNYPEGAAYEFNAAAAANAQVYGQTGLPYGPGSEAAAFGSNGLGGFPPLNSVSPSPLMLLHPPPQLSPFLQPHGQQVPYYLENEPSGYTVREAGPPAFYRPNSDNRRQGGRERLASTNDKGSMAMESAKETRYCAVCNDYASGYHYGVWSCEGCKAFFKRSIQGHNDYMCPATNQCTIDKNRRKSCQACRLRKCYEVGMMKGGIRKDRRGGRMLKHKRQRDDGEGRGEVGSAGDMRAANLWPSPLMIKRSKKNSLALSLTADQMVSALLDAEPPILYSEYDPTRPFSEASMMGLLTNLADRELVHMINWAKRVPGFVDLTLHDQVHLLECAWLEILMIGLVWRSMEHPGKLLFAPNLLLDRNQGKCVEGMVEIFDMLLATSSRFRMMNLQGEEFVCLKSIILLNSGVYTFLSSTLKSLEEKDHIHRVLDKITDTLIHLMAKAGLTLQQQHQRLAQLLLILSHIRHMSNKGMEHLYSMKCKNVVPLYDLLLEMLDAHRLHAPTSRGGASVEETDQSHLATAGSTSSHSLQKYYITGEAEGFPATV
# Summary of the method: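 ER binding was reported as n ≥ 2 determinations, with SEM within 0.3 log units.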
# [4] = Intrinsic clearance in rat hepatocytes assessed rate of metabolism per 10^6 cells; assay type: ADME, cell-based, Hepatocyte; conditions: read-out: CLH
# Summary of the method: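 Compound from a DMSO stock was incubated with isolated rat hepatocytes diluted to 1 × 10^6 cells/mL. Rate of metabolism is expressed in μL/min/10^6 cells.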
# [5] = Lipophilicity, log D of compound at pH 7.4 by shake-flask method; assay type: physicochemical; conditions: buffer
# Summary of the method: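 logD at pH 7.4 was measured by the shake-flask method.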
# [6] = target: T2, Estrogen receptor (Homo sapiens) (UniProt P03372); experiment: Induction of ERalpha degradation in human MCF7 cells at 0.1 uM incubated for 18 to 22 hrs immuno-fluorescence assay relative to control; assay type: cell-based
# T2 sequence (whole entry): T1 sequence (P03372 whole entry)
# Estrogen receptor [7] = target: T1, Estrogen receptor; experiment: Induction of ERalpha degradation in human MCF7 cells incubated for 18 to 22 hrs by immuno-fluorescence assay; assay type: cell-based
# [8] = Efflux ratio of intrinsic permeability from basolateral to apical side over apical to basolateral side in human Caco2 cells at 7.4:7.4 apical: basolateral pH at 10 uM; assay type: ADME, cell-based; conditions: Caco-2, pH 7.4
# [9] = target: T2, Estrogen receptor (Homo sapiens); experiment: Induction of ERalpha degradation in human CAMA-1 cells at 0.1 uM incubated for 18 to 22 hrs Western blot assay relative to fulvestrant; assay type: cell-based
# Summary of the method: (§1)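 Western blot read-out of ERα protein loss in MCF-7 and CAMA-1 breast cancer cells treated with compound at 0.1 μM. Degradation expressed as percentage relative to fulvestrant.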
# [10] = target: T2, Estrogen receptor (Homo sapiens); experiment: Induction of ERalpha degradation in human MCF7 cells at 0.1 uM incubated for 18 to 22 hrs Western blot analysis relative to fulvestrant; assay type: cell-based; summary of the method: as §1
# [11] = AUC in rat at 1 mg/kg, po; assay type: ADME, organism-based; set-up: dose 1 mg/kg; conditions: in vivo
# Summary of the method: (§2)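 Rats were given 0.5 mg/kg IV in 5% DMSO:95% hydroxylpropyl β-cyclodextrin or 10% DMA:90% Captisol, and 1 mg/kg orally as a 0.1% HMPC/tween suspension or a 10% DMSO:90% cyclodextrin solution. Plasma clearance, Vdss and half-life came from the IV arm; AUC came from the oral arm; bioavailability F (%) was also reported.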
# [12] = Clearance in rat plasma at 0.5 mg/kg, iv and 1 mg/kg, po; assay type: ADME, organism-based; summary of the method: as §2
# [13] = Volume of distribution at steady state in rat at 0.5 mg/kg or 1 mg/kg, […]; assay type: ADME, organism-based; conditions: in vivo
# [14] = Half-life in rat at 0.5 mg/kg, iv; assay type: ADME, organism-based; conditions: in vivo; summary of the method: as §2
# [15] = Oral bioavailability in rat at 1 mg/kg; assay type: ADME, organism-based; conditions: in vivo; summary of the method: as §2
Structure (SMILES),fraction unbound [1],microsomal CLint [2] [µL/min/mg],pIC50 (Estrogen receptor [3]),hepatocyte CLint [4] [µL/min/1e6 cells],logD [5],Activity [6] [%],pIC50 (Estrogen receptor [7]),efflux ratio at 10 µM [8],Activity [9] [%],Activity [10] [%],AUC [11] [µM·h],clearance [12] [mL/min/kg],Vdss [13] [L/kg],half-life [14] [h],bioavailability [15] [%]
COc1cc2[nH]ncc2c2c1[C@@H](c1ccc(NC3CN(CCCF)C3)cn1)N(CC(F)(F)F)[C@H](C)C2,0.32,26,6.30,6,2.4,40,8.60,,,,,,,,
C[C@@H]1Cc2c(ccc3[nH]ncc23)[C@@H](c2ncc(NC3CN(CCCF)C3)cc2F)N1CC(F)(F)F,0.16,19,8.70,24,3,98,9.60,7,98,96,,,,,
C[C@@H]1Cc2c(ccc3[nH]ncc23)[C@@H](c2ccc(NC3CN(CCCF)C3)cn2)N1CC(F)(F)F [CAMIZESTRANT],,12,,,2.9,99,,,98,95,,,,,
C[C@@H]1Cc2c(ccc3[nH]nc(F)c23)[C@@H](c2ncc(NC3CN(CCCF)C3)cc2F)N1CC(F)(F)F,0.054,34,8.90,10,,99,,1.4,,,0.76,24,17,9.6,60
C[C@@H]1Cc2c(ccc3[nH]ncc23)[C@@H](c2ccc(NC3CN(CCCF)C3)c(F)n2)N1CC(F)(F)F,0.16,20,,36,3,98,,,,,0.22,65,7.7,1.9,34
C[C@@H]1Cc2c(ccc3[nH]nc(F)c23)[C@@H](c2ccc(NC3CN(CCCF)C3)c(F)n2)N1CC(F)(F)F,0.068,44,9.00,10,,99,10.30,,,,,,,,
FCCCN1CC(Nc2ccc([C@@H]3c4ccc5[nH]ncc5c4C[C@@H](C(F)F)N3CC(F)F)nc2)C1,0.28,34,,32,,97,,,,,,,,,
C[C@@H]1Cc2c(ccc3[nH]ncc23)[C@@H](c2ncc(NC3CN(CCCF)C3)cc2F)N1CC(F)(F)CF,,26,,55,,98,,,,,,,,,
C[C@@H]1Cc2c(c(F)cc3[nH]ncc23)[C@@H](c2ccc(NC3CN(CCCF)C3)cn2)N1CC(F)(F)F,0.19,8,7.80,11,2.7,95,8.30,,,,,,,,
C[C@@H]1Cc2c(ccc3[nH]ncc23)[C@@H](c2ccc(NC3CN(CCCF)C3)cn2)N1CC(F)F,,28,,,,99,,,,,,,,,
C[C@@H]1Cc2c(cc(F)c3[nH]ncc23)[C@@H](c2ccc(NC3CN(CCCF)C3)cn2)N1CC(F)(F)F,0.14,19,9.30,20,3.2,98,9.70,,,,,,,,
C[C@@H]1Cc2c(c(O)cc3[nH]ncc23)[C@@H](c2ccc(NC3CN(CCCF)C3)cn2)N1CC(F)(F)F,,5,7.40,11,2.3,> 80,6.90,,,,,,,,
